ChEMBL document CHEMBL1158033, “C-26 and C-30 apocarotenoids from seeds of Ditaxis heterantha with antioxidant activity and protection against DNA oxidative damage” (J Nat Prod, 2006)

How the values were obtained:
[1] = Antiradical activity assessed as DPPH radical scavenging activity at 1050 uM by spectrophotometry relative to control; type: physicochemical
Procedure, shortened: (§1)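 Sample (150–1500 μM; MeOH, or Et2O for lycopene, β-carotene, astaxanthin) added to 150 μM DPPH in MeOH and kept in the dark at ~20 °C for 60 min. Absorbance read at 520 nm. Activity = 100 × (1 − Asample/Acontrol), with control lacking sample. Triplicates; Tukey's test and Pearson correlation.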

[2] = Antiradical activity assessed as DPPH radical scavenging activity at 1500 uM by spectrophotometry relative to control; type: physicochemical; procedure, shortened: as §1
[3] = Antigenotoxic activity against H2O2-induced oxidative DNA damage in rat lymphocyte assessed as tail length at 500 uM by comet assay; type: functional
Procedure, shortened: (§2)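 Rat peripheral blood mononuclear cells isolated on Histopaque 1077, 1×10^7 cells/mL in cold PBS pH 7.4, viability >90% by trypan blue. Cells preincubated with sample in DMSO (5%) at 37 °C for 30 min, then H2O2 1 mM final, 37 °C for 10 min. Alkaline comet assay, ethidium bromide stain, image analysis of 50 cells, 400×. Mean ± SE of four values, one-way ANOVA.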

[4] = tested on: Lymphocyte; assay: Antigenotoxic activity against H2O2-induced oxidative DNA damage in rat lymphocyte assessed as cauda tail moment at 1000 uM by comet assay; type: functional; procedure, shortened: as §2
[5] = Antigenotoxic activity against H2O2-induced oxidative DNA damage in rat lymphocyte assessed as tail length at 1000 uM by comet assay; type: functional; procedure, shortened: as §2
[6] = Antigenotoxic activity against H2O2-induced oxidative DNA damage in rat lymphocyte assessed as cauda tail moment at 500 uM by comet assay; type: functional; procedure, shortened: as §2
[7] = Antigenotoxic activity against H2O2-induced oxidative DNA damage in rat lymphocyte assessed as olive tail moment at 1000 uM by comet assay; type: functional; procedure, shortened: as §2
[8] = Antigenotoxic activity against H2O2-induced oxidative DNA damage in rat lymphocyte assessed as olive tail moment at 500 uM by comet assay; type: functional; procedure, shortened: as §2
[9] = Antiradical activity assessed as DPPH radical scavenging activity at 750 uM by spectrophotometry relative to control; type: physicochemical; procedure, shortened: as §1
[10] = Antiradical activity assessed as DPPH radical scavenging activity at 150 uM by spectrophotometry relative to control; type: physicochemical; procedure, shortened: as §1

Structure (SMILES) | Activity [1] | Activity [2] [%] | Activity [3] [um] | Activity [4] [a.u.] | Activity [5] [um] | Activity [6] [a.u.] | Activity [7] [a.u.] | Activity [8] [a.u.] | Activity [9] | Activity [10]
CC1=C(/C=C/C(C)=C/C=C/C(C)=C/C=C/C=C(C)/C=C/C=C(C)/C=C/C2=C(C)C(=O)[C@@H](O)CC2(C)C)C(C)(C)C[C@H](O)C1=O [ASTAXANTHIN] | Active | 52 | – | – | – | – | – | – | – | –
CC1=C(/C=C/C(C)=C/C=C/C(C)=C/C=C/C=C(C)/C=C/C=C(C)/C=C/C2=C(C)CCCC2(C)C)C(C)(C)CCC1 [BETA CAROTENE] | Active | 36 | – | – | – | – | – | – | – | –
COC(=O)/C(C)=C/C=C/C(C)=C/C=C/C=C(C)/C=C/C=C(C)/C=C/[C@]12O[C@@H](CC1(C)C)C[C@]2(C)O [DITAXIN] | Active | 12 | 35.94 | 12.27 | 28.15 | 18.8 | 8.21 | 11.58 | – | –
COC(=O)/C(C)=C/C=C/C=C(C)/C=C/C=C(C)/C=C/[C@@H]1C(C)=CC(=O)CC1(C)C [HETERANTHIN] | Active | 21 | 34.13 | 6.24 | 20.93 | 17.02 | 4.4 | 10.8 | Active | Active
CC(C)=CCC/C(C)=C/C=C/C(C)=C/C=C/C(C)=C/C=C/C=C(C)/C=C/C=C(C)/C=C/C=C(\C)CCC=C(C)C [LYCOPENE] | Active | 36 | – | – | – | – | – | – | – | –
